Screening data: PubChem, The Scripps Research Institute Molecular Screening Center
VIM-2 inh: VIM-2 metallo-beta-lactamase inhibitors, primary screen, biochemical, epi-absorbance readout, Pseudomonas aeruginosa enzyme. 0.89% of 290,000 active. AID 1527, 2009. inhibition, % at 5.6 µM. purified VIM-2, nitrocefin hydrolysis, epi-absorbance fluorescence;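 active = inhibition above the mean of all tested compounds plus 3 SD, cutoff set per screening run, cut at about 7.5% in these data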;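 also: red hydrolysis product quenches plate fluorescence so inhibitors raise well fluorescence; 0% = enzyme with DMSO and 100% = DMSO without enzyme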
IMP-1 inh: IMP-1 metallo-beta-lactamase inhibitors, primary screen, biochemical, epi-absorbance readout, Pseudomonas aeruginosa enzyme | metallo-beta-lactamase IMP-1 (Pseudomonas aeruginosa) | purified IMP-1, nitrocefin hydrolysis, epi-absorbance fluorescence | inhibition, % at 5.6 µM | 0.45% of 290,000 active | AID 1556, 2009;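 active = inhibition above the mean plus 3 SD of all compounds in the same screening run, cut at about 4.5% in these data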;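 also: 0% = IMP-1 with DMSO and 100% = DMSO wells lacking enzyme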
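System: purified recombinant IMP-1 beta-lactamase. Medium: Zinc- and detergent-supplemented HEPES buffer, pH 7.1. Compound: one 5.6 µM dose […]. Schedule: 15 min preincubation plus 25 min reaction at 25 °C. Technique: Epi-absorbance fluorescence, 480 nm excitation, 530 nm emission.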
sPLA2-III inh: human group III sPLA2 inhibitors, primary screen, biochemical, QFRET, BODIPY PC-A2 liposome substrate | QFRET BODIPY PC-A2 liposome hydrolysis, fluorescence | Group 3 secretory phospholipase A2 (Homo sapiens), Q9NZ20 | 0.56% of 370,000 active | inhibition, % at 12.2 µM;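 active = inhibition above mean plus 3 SD of compounds lying within the high and low control bounds, cut at about 19% in these data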;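 also: 0% = median of test compound wells and 100% = no enzyme DMSO wells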
Target sequence (Q9NZ20 whole entry, looked up): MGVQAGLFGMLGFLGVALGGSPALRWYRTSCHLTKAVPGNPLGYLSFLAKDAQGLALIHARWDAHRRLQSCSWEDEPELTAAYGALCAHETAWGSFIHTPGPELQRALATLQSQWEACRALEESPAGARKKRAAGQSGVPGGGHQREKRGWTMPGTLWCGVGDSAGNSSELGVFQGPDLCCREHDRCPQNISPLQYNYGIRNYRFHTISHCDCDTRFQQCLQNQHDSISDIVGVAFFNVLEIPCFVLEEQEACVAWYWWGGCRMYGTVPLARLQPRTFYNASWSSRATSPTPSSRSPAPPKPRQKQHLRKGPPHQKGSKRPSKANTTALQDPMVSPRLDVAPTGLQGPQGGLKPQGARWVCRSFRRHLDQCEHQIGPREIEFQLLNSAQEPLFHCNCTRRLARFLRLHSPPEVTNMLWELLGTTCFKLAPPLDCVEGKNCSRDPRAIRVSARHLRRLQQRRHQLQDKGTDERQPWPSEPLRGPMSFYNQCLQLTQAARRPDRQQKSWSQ
M18AAP inhibitor: PfM18AAP inhibitors, malaria aminopeptidase, primary screen, biochemical, QFRET, recombinant enzyme | AID 1822, 2009 | H-Glu-NHMec fluorogenic cleavage | M18 aspartyl aminopeptidase (Plasmodium falciparum 3D7) | 1.2% of 290,000 active | inhibition, % at 7.35 µM;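 active = inhibition above the campaign mean inhibition over all tested compounds plus 3 SD, cut at about 28% in these data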;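 also: 0% = plate median of test compound wells and 100% = 2 mM ZnCl2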
hGIII sPLA2 conf: human group III sPLA2 inhibitors, confirmation, biochemical, QFRET, triplicate; shares compounds with sPLA2-III inh; recombinant hGIII-sPLA2, BODIPY PC-A2 QFRET fluorescence; inhibition, % at 12.2 µM; 34% of 2,000 active;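 active = mean inhibition across triplicates above the hit cutoff set in the earlier primary screen, cut at about 19% in these data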;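 also: 0% = enzyme with DMSO and 100% = DMSO wells lacking enzyme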
535nm interf: 535nm fluorescence optical interference, confirmation, artefact control for HGIII-sPLA2 inhibitor project, biochemical, QFRET | inhibition, % at 12.2 µM | 8.5% of 2,000 active | shares compounds with sPLA2-III inh | BODIPY FL product fluorescence interference;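 active = average inhibition above the solvent-only control mean plus 3 SD, cut at about 6% in these data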;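 also: 0% = DMSO with substrate plus product and 100% = DMSO with substrate alone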
535nm interf DR: 535nm fluorescence optical interference, dose response, artefact control for HGIII-sPLA2 inhibitor project, biochemical, QFRET. shares compounds with sPLA2-III inh. AID 743455, 2014. BODIPY FL product fluorescence interference, cell-free. IC50, µM. 240 tested, under 10 active;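 active = IC50 at or below 10 µM; inactive = IC50 above 10 µM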
Starred values were filed as active, the others as inactive; · = no result shown. This is a sample that favours compounds with a hit; in the whole collection about 2.4% have one here.

SMILES	VIM-2 inh	IMP-1 inh	sPLA2-III inh	M18AAP inhibitor	hGIII sPLA2 conf	535nm interf	others
CCN1C(=O)/C(=C\C=C2/C=CC=CN2CC)SC1=S	-4	-2	25*	11	27*	-2
Cc1cc(C)nc(SCc2ccc(C(=O)N/N=C/c3cccc(O)c3O)cc2)n1	-2	-3	26*	18	38*	-29	535nm interf DR=>122
FC(F)(F)c1cnc(NNC(=S)Nc2cccnc2)c(Cl)c1	0	0	20*	25	33*	1	535nm interf DR=>122
Cc1ccc(C(=O)NC2CCCCN(Cc3cccc(Cl)c3)C2=O)c(C)c1 (centres undefined)	·	·	-4	·	·	·
Oc1ccccc1/C=N/NC(=S)NC1CC2C=CC1C2 (centres undefined)	-4	-3	27*	4	21*	6.2*
O=C(N/N=C/c1ccc(-c2cccc([N+](=O)[O-])c2)o1)[C@H]1C[C@@H]1c1ccccc1	-3	-5	3	-1	·	·
COc1ccc(C(=O)NNC(=O)c2ccc3ccccc3c2O)cc1	-1	-2	-2	18	·	·
O=C(NNc1ccccc1[N+](=O)[O-])Nc1ccc(Cl)c(Cl)c1	-2	-2	27*	28	28*	9.8*
CC(C)NC(=O)c1nn2c(C(F)(F)F)cc(-c3ccco3)nc2c1Cl	-1	-3	4	0	·	·
CN(C)c1ccc(N=Cc2nc(-c3ccccc3)oc2OC(=O)c2cccc(Cl)c2)cc1	-1	-3	22*	5	8	-4
COc1ccc(NC(=O)c2cc(-c3cc(C)ccc3O)n[nH]2)cc1Cl	-7	-9	20*	-1	-3	-1
NS(=O)(=O)c1ccc(CCNS(=O)(=O)c2ccc(Cl)s2)cc1	·	·	6	·	·	·
CCN(CC)S(=O)(=O)c1cccc2cccnc12	-2	-1	-3	-5	·	·
Cc1ccc(S(=O)(=O)N2[C@@H](c3cccc(Cl)c3)C(C(=O)O)=CC[C@H]2c2cccs2)cc1	·	·	-9	·	·	·
O=C(N[C@H]1CC[C@@H]2SC[C@@H](C(=O)O)N2C1=O)OCC1c2ccccc2-c2ccccc21	·	·	-11	·	·	·
COc1ccccc1CN[C@@H]1CC[C@@]23CCCN2C(=O)CCC[C@H]3C1	·	·	8	·	·	·
N#CC1=C2SCN(c3ccc(F)cc3)CN2C(=O)CC1c1cccc(F)c1 (centres undefined)	-2	-2	-8	27	·	·
CC(C)Nc1ncnc2c1cnn2-c1ccccc1	2	-2	4	-7	·	·
CCn1c(/C=C/c2c[nH]c3ccccc23)nc2ccccc2c1=O	-6	-4	-14	-1	·	·
COc1cc([N+](=O)[O-])ccc1NC(=O)NCc1ccccn1	-1	-2	-3	0	·	·
C#CCN(Cc1ccco1)C(=O)c1nnc2c3ccccc3n(S(=O)(=O)c3ccc(C)cc3)c2n1	·	·	-3	·	·	·
Cc1ccc(/C(O)=C2/C(=O)C(=O)N(Cc3cccnc3)C2c2ccccn2)cc1 (centres undefined)	3	-3	2	0	·	·
Cc1cc(C)cc(NC(=O)OC2CC3CC2[C@H]2CCCCN2[C@H]3C)c1 (some centres undefined)	·	·	4	·	·	·
O=S1(=O)CCS(=O)(=O)C1c1ccccc1	·	·	20*	·	-2	-5
COc1ccc(-n2c(-c3cc(-c4ccccc4)sc3N)n[nH]c2=S)cc1	-3	-1	27*	14	21*	10*
CN(C)c1ccc(C(=S)Nc2ccccc2)cc1	-1	-1	22*	-1	21*	3
OC1c2cc(Br)ccc2N=C2CCCCCN21 (centres undefined)	·	·	20*	·	-3	-7
CCOc1ccc(NC(=S)NC(=O)c2c(Cl)cnn2CC)c([N+](=O)[O-])c1	0	0	22*	-7	20*	-2
